Results on three compounds are retold here after article PMC10360043 (FASEB journal : official publication of the Federation of …, 2023).

One series relates to CA-125. The series is described as follows: Pilot clinical trial, CA-125 in relapsed ovarian cancer. Type of series: in vivo, human.
For another series, the system named is OVCAR8 cells. As to the kind of experiment: PrestoBlue cell viability, OVCAR8. The class given is cell-based, human. As to conditions: for OVCAR8 cell viability, time course: concentrations and timepoints used in Figure 4A and B.
The nature of series [1]: Pilot clinical trial, adverse events. Type of series: in vivo, human. As to conditions: 40 mg twice daily, four women.
For series [2] the following is noted: 40 mg, oral ingestion; cited from earlier work.
Series [3] relates to OVCAR8 tumors. The series is described as follows: OVCAR8 xenograft in NOG mice. The class given is in vivo. To be noted: 30 mg/kg i.p. daily.
In another series the test system is plasma thiol isomerase. As to the kind of experiment: Plasma thiol isomerase activity of patients. Type of series: in vivo, human. As to conditions: day 28 versus day 0, 40 mg twice daily.
In another series the target is T1, ERp72 (Homo sapiens, UniProt P13667).
T1 sequence (P13667 21-645): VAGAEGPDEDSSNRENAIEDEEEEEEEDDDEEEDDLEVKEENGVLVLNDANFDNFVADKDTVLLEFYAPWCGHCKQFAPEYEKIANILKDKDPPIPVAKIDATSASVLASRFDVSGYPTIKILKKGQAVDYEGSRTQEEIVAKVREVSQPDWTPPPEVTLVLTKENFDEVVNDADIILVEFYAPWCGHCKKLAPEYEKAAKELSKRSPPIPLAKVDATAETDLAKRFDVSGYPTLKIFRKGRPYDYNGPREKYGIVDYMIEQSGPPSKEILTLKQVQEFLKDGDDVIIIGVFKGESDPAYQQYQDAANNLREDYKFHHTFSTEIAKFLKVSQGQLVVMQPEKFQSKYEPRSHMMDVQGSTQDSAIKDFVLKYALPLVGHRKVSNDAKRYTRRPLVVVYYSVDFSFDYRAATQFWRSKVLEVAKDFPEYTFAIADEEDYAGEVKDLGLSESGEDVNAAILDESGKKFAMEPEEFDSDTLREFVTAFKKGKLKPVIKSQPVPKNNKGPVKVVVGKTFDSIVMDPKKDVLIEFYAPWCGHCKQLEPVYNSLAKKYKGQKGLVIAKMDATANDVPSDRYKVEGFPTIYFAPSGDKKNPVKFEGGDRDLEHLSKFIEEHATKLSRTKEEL
As to the kind of experiment: Insulin-based turbidimetric assay, ERp72. To be noted: insulin turbidity assay, 6-point dose curve. Type of series: biochemical. The method, boiled down:
(§1)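 Recombinant enzymes were purchased. Test compound was tested as a 6-point dilution series with enzyme at 10 μg/mL final (ERp5 at 30 μg/mL), 125 μM bovine recombinant insulin, 2 mM EDTA and 100 mM potassium phosphate. The reaction was started with 0.3 mM DTT, and insulin aggregation turbidity was read every minute for 75 min.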

Series [4] has as its system PDI, ERp5, ERp57, and ERp72 levels in OVCAR8 cells. The series is described as follows: Western blot of thiol isomerase levels in OVCAR8 cells. To be noted: 10 μM and 30 μM, 1 hour. Type of series: cell-based, human. On the technique in general: Immunoblotting shows a protein as a band on a membrane.
The subject of a further series is LTR2 receptor. To be noted: cited from earlier work.
The target in another series is T2, ERp5 (Homo sapiens, UniProt Q15084).
T2 sequence (Q15084 20-440): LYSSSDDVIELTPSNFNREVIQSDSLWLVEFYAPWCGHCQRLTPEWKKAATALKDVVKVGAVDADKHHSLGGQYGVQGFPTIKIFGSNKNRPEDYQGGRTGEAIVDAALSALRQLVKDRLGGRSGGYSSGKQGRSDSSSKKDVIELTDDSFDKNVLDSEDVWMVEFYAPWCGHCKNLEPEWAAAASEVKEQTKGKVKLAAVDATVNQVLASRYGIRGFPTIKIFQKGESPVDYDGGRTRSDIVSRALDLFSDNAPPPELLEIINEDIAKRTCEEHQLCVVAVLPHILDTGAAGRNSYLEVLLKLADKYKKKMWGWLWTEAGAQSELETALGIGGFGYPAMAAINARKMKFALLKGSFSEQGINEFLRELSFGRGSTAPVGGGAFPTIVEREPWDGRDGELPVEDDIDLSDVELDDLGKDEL
The series is described as follows: Insulin-based turbidimetric assay, ERp5. Type of series: biochemical. As to conditions: insulin turbidity assay, 6-point dose curve. In a few lines:
as §1

Series [5] has as its system OVCAR8 tumors. As to the kind of experiment: OVCAR8 xenograft with cisplatin and gemcitabine. The class given is in vivo, NOG mice.
The next series deals with HEK293 cell line. The series is described as follows: PrestoBlue cell viability, HEK293. As to conditions: Homo sapiens, HEK293, read-out: cell viability IC50. Type of series: cell-based. The method, boiled down:
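HEK293 cells were maintained in high-glucose DMEM with 4 mM glutamine and 10% FBS. Cells were plated at 5,000 per well and grown 24 h, then exposed to test compound or vehicle for 2–24 h. PrestoBlue was added for 10–20 min at 37°C, and fluorescence was read (ex 560/em 590 nm). Signal was expressed as percent of control.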

The subject of series [6] is tissue factor dependent Factor Xa generation. The series is described as follows: Factor Xa generation assay on OVCAR8 cells. Type of series: cell-based, human. As to conditions: 1, 3, 10, and 30 µM, 30 minutes; significant at 10 and 30 µM.
In another series the target is T3, ERp57 (Homo sapiens, UniProt P30101).
T3 sequence (P30101 25-505): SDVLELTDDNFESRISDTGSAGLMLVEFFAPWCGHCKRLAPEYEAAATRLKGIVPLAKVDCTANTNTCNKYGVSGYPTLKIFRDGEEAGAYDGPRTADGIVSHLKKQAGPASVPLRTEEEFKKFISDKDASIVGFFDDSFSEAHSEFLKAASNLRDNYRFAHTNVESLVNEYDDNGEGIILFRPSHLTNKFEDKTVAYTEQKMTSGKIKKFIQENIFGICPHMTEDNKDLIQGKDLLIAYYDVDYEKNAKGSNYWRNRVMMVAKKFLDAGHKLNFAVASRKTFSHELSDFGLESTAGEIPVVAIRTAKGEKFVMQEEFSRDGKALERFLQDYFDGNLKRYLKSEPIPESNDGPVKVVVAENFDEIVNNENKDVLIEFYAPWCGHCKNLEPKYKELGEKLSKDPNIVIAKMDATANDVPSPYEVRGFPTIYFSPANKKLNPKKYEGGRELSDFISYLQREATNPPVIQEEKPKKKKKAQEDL
The series is described as follows: Insulin-based turbidimetric assay, ERp57. The class given is biochemical. To be noted: insulin turbidity assay, 6-point dose curve. The method, boiled down: as §1

The conditions of series [7]: double the FDA approved dose for asthma; cited from earlier work.
The test system of a further series is EGFR. As to the kind of experiment: EGFR phosphorylation after EGF stimulation. As to conditions: for decrease of EGFR phosphorylation: then EGF, OVCAR8. The class given is cell-based, human. In a few lines:
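OVCAR8 cells, grown to confluence, were serum-starved, exposed to test compound for 1 or 4 h, then stimulated with EGF (100 ng/mL final). Whole-cell extracts were made in M-PER, protein was quantified by Bradford, and samples were run on SDS-PAGE and transferred to PVDF. Blots were blocked in 5% milk/TBS, probed with anti-pEGFR-Y1068 and an HRP secondary in 3% BSA/TBS-0.1% Tween 20. Student's t-test versus the EGF control.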

For a further series, the system named is Gab1. As to the kind of experiment: Gab1 phosphorylation after EGF stimulation. Type of series: cell-based, human.
A further series deals with PDI (Homo sapiens, UniProt P07237). The series is described as follows: Insulin-based turbidimetric assay, PDI. Type of series: biochemical. As to conditions: insulin turbidity assay, 6-point dose curve. In a few lines:
as §1

The subject of a further series is LTR1 receptor. As to conditions: cited from earlier work.

PDI, sequence (P07237 18-508): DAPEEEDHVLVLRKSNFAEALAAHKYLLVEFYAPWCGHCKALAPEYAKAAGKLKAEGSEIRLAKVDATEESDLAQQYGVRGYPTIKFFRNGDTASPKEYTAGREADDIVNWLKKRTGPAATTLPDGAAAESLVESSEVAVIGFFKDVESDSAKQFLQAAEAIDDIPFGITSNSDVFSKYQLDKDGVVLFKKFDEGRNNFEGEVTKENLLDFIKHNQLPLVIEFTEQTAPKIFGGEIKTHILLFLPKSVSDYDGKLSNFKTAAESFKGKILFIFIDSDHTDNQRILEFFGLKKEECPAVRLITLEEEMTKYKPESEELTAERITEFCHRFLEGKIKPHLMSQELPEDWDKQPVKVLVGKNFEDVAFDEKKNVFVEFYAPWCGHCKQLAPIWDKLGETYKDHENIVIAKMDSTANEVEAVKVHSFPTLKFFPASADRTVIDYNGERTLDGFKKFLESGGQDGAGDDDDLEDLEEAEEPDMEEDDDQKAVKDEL

As to `COc1cc(C(=O)NS(=O)(=O)c2ccccc2C)ccc1Cc1cn(C)c2ccc(NC(=O)OC3CCCC3)cc12` [zafirlukast], the CA-125 response entry in the series on CA-125 (40 mg twice daily, four women) is reported as “None of the women demonstrated a decrease in CA-125”. In the series with CA-125 (following 40 mg twice daily, 0.036 prior to treatment), the “mean change in CA-125” value was 0.015 U/mL per day. In addition, in the series on CA-125 (following 40 mg twice daily, 29.8 days prior to treatment), the “mean CA-125 doubling time” value was 85.69 days. Besides, the IC50 (as a rule, the concentration that gives 50% inhibition) in the series on OVCAR8 cells (Homo sapiens, OVCAR-8, read-out: cell viability IC50) was 12 µM; in the series with HEK293 cell line, > 100 µM. Further, in the series on OVCAR8 cells, the “OVCAR8 cell viability, time course” value is reported as “minimally altered”. Besides, the “grade 3 or higher adverse events” value in [1] is “no grade 3 or higher adverse events reported”. Further, the hemorrhage result in [1] is listed as “no cases of hemorrhage reported”. Besides, in [1], the “toxicity considered possibly related to zafirlukast” value is recorded as “headache (grade 1)”. Further, the peak plasma concentration in [2] is on record as ~ 3 μM. Moreover, in the series with OVCAR8 tumors [3] (32 days, control group 2.5), the “lung metastasis score (scale 0–4)” value was 0.25. The “mean decrease in tumor volume compared to controls” value in the series with OVCAR8 tumors [3] (day 32) is reported as 42%. Besides, the “reduction of plasma thiol isomerase activity” value in the series with plasma thiol isomerase is listed as “three out of four patients”. Besides, on ERp72, the “inhibition of ERp72” value is on record as “concentration-dependent manner”. The “change in thiol isomerase expression” value in [4] is “No significant change”. Also, in the series on LTR2 receptor, the “effects on the LTR2 receptor” value is “minimal effects”. The “inhibition of ERp5” value against ERp5 is reported as “concentration-dependent manner”. Moreover, the “mean decrease of tumor volume relative to cisplatin-gemcitabine alone” value in the series on OVCAR8 tumors [5] (30 mg/kg zafirlukast daily added to 5 mg/kg cisplatin and 120 mg/kg gemcitabine weekly, after 4 weeks) is reported as 38%. In addition, in the series with OVCAR8 tumors [5] (zafirlukast plus cisplatin and gemcitabine, end of the study), the “decrease in tumor volume compared to the vehicle control” value stood at 83%. In series [6], the “Factor Xa generation” value is “dose dependent decrease”. The “inhibition of ERp57” value against ERp57 is “concentration-dependent manner”. In addition, the “tolerability of the 40 mg dose” value in [7] is reported as “well tolerated”. The “decrease of EGFR phosphorylation” value with EGFR (10 μM, 1 hour) was 18%; in the series on EGFR (10 μM, four hours) it was 39%; with EGFR (30 μM, 1 hour), 27%; in the series with EGFR (30 μM, four hours) it was 52%. Further, the “decrease of Gab1 phosphorylation” value in the series with Gab1 (10 μM, 1 hour, then EGF, OVCAR8) is listed as 37%. In addition, in the series on Gab1 (all other time points and concentrations (10 μM 4 hours; 30 μM 1 and 4 hours)), the “Gab1 phosphorylation decreased to” value was ≤ 5%. Further, on PDI, the “inhibition of PDI” value is listed as “concentration-dependent manner”.

For the compound `CC(C)(O)c1ccccc1CC[C@@H](SCC1(CC(=O)O)CC1)c1cccc(/C=C/c2ccc3ccc(Cl)cc3n2)c1` [montelukast], the “potency at inhibiting the LTR1 receptor, times more potent than zafirlukast” value in the series with LTR1 receptor is on record as 2–3 times. Moreover, at ERp72, the “inhibition of ERp72” value is “inhibited all four thiol isomerases albeit with less potency”. Also, the “effects on the LTR2 receptor” value in the series on LTR2 receptor is given as “minimal effects”. In addition, the “inhibition of ERp5” value against ERp5 is on record as “inhibited all four thiol isomerases albeit with less potency”. For the same compound, the “inhibition of ERp57” value at ERp57 is on record as “inhibited all four thiol isomerases albeit with less potency”. Moreover, the “inhibition of PDI” value against PDI is reported as “inhibited all four thiol isomerases albeit with less potency”.

On to PACMA-31, for which the “OVCAR8 cell viability, time course” value in the series with OVCAR8 cells is reported as “minimally altered”. Moreover, in the series with EGFR (OVCAR8, Figure 4B), the “inhibition of EGFR activation” value is reported as “inhibited EFGR activation in a concentration-dependent manner”.
